pIC50: −log10 of the molar value. Activity calls are given as the source filed them.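 How the source made its calls: active means inhibition of 30% or more at any tested concentration; inactive means the rest.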
biological target: M18 aspartyl aminopeptidase (Plasmodium falciparum 3D7); test: PfM18AAP aminopeptidase inhibitors, dose response, biochemical, QFRET, H-Glu-NHMec substrate, set 1 (AID 602222); details: recombinant PfM18AAP, H-Glu-NHMec fluorogenic substrate cleavage
In short: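 Control set: Full reaction and no-enzyme wells | Material: PFM18AAP, purified recombinant M18 aspartyl aminopeptidase of Plasmodium falciparum | Input: Enzyme 5 µg/mL final | Reagent: H-Glu-NHMec substrate, 0.1 mM final | Compound: 10 concentrations, 1:2 steps, top 100 µM | Technique: Fluorescence of liberated NHMec leaving group | Replicates: Triplicate | Schedule: 90 min reaction at room temperature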

Row | pIC50 | SMILES
1 | 4.57 | CN1CCN(CCc2ccc(O)c(O)c2)CC1
2 | 5.19 | Oc1ccc(-c2csc(Nc3ncccn3)n2)cc1O
3 | 5.13 | Oc1ccc(CCNc2ccnc3ccccc23)cc1O
4 | 5.03 | CN1CCN(c2nc(-c3ccc(O)c(O)c3)cs2)CC1

Second part, the compound before the results:

Row | SMILES | pIC50
5 | Oc1ccc(-c2csc(NC3CCCC3)n2)cc1O | 4.88
6 | CN1CCN(CCCc2ccc(O)c(O)c2)CC1 | 4.88
7 | Oc1ccc(CCNc2c3ccccc3nc3ccccc23)cc1O | 5.37
8 | CCc1ccc(NC(=O)Cc2nc(-c3ccc(O)c(O)c3)cs2)cc1 | 4.78

same assay, conditions: recombinant PfM18AAP, H-Glu-NHMec fluorogenic substrate cleavage; at 100 µM (top of the series)

Row | inhibition | SMILES
9 | inactive | COc1ccc(CCCN2CCN(C)CC2)cc1OC
10 | inactive | COc1ccc(CCNC(c2ccccc2)c2ccccc2)cc1OC
